In ChEMBL document CHEMBL2311404, “Synthesis, antibacterial activity and docking of 14-membered 9-O-(3-arylalkyl) oxime 11,12-cyclic carbonate ketolides” (2013):
≈ marks a conversion by molar mass, not a printed value.

Tests used:
Format in all cases: functional
Streptococcus pyogenes [1] = test: Ratio of azithromycin MIC to compound MIC for constitutive MLS-resistant Streptococcus pyogenes A2
Staphylococcus aureus [2] = test: Antibacterial activity against methicillin-resistant, inducible MLS-resistant Staphylococcus aureus PU 32 expressing ermA gene by broth microdilution method
Outline: (§1)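 Clinical isolates confirmed by 16S rDNA sequencing. MIC determined by broth microdilution following CLSI recommendations. Quality-control strains were S. aureus ATCC 29213 and S. pneumoniae ATCC 49619. Azithromycin and clarithromycin were run in parallel as reference agents.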

Streptococcus pneumoniae [3] = test: Antibacterial activity against erythromycin-sensitive Streptococcus pneumoniae ATCC 49619 by broth microdilution method
Outline: (§2)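 MIC by broth microdilution following CLSI recommendations. Clinical isolates were identified by 16S rDNA sequencing and labeled by genotype and phenotype. S. aureus ATCC 29213 and S. pneumoniae ATCC 49619 served as control strains, with azithromycin and clarithromycin as reference agents.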

Staphylococcus hominis [4] = test: Ratio of azithromycin MIC to compound MIC for methicillin-resistant, inducible MLS-resistant, coagulase-deficient Staphylococcus hominis E 3
Streptococcus pneumoniae [5] = test: Ratio of clarithromycin MIC to compound MIC for penicillin-resistant, constitutive MLS-resistant Streptococcus pneumoniae PU 11 expressing erm and mef genes
[6] = system: Streptococcus dysgalactiae; test: Antibacterial activity against erythromycin-resistant Streptococcus dysgalactiae A1 expressing efflux pump by broth microdilution method; outline: as §1
Streptococcus pneumoniae [7] = test: Antibacterial activity against penicillin-susceptible Streptococcus pneumoniae PU 09 expressing mef gene by broth microdilution method; outline: as §2
[8] = system: Staphylococcus epidermidis; test: Ratio of azithromycin MIC to compound MIC for methicillin-susceptible, inducible MLS-resistant Staphylococcus epidermidis E 1
Streptococcus pyogenes [9] = test: Antibacterial activity against constitutive MLS-resistant Streptococcus pyogenes A2 by broth microdilution method; outline: as §1
[10] = system: Staphylococcus epidermidis; test: Antibacterial activity against methicillin-resistant, constitutive MLS-resistant Staphylococcus epidermidis E 2 by broth microdilution method; outline: as §1
Streptococcus pneumoniae [11] = test: Antibacterial activity against penicillin-resistant, constitutive MLS-resistant Streptococcus pneumoniae PU 11 expressing erm and mef genes by broth microdilution method; outline: as §1
[12] = system: Staphylococcus epidermidis; test: Ratio of azithromycin MIC to compound MIC for methicillin-resistant, constitutive MLS-resistant Staphylococcus epidermidis E 2
Streptococcus pyogenes [13] = test: Antibacterial activity against erythromycin-susceptible Streptococcus pyogenes A3 by broth microdilution method; outline: as §2
[14] = system: Staphylococcus epidermidis; test: Ratio of clarithromycin MIC to compound MIC for methicillin-susceptible, inducible MLS-resistant Staphylococcus epidermidis E 1
[15] = system: Staphylococcus haemolyticus; test: Antibacterial activity against methicillin-resistant, constitutive MLS-resistant, coagulase-deficient Staphylococcus haemolyticus PU 19 expressing ermA gene by broth microdilution method; outline: as §1
Staphylococcus hominis [16] = test: Ratio of clarithromycin MIC to compound MIC for methicillin-resistant, inducible MLS-resistant, coagulase-deficient Staphylococcus hominis E 3
[17] = system: Staphylococcus haemolyticus; test: Ratio of azithromycin MIC to compound MIC for methicillin-resistant, constitutive MLS-resistant, coagulase-deficient Staphylococcus haemolyticus PU 19 expressing ermA gene
[18] = system: Staphylococcus haemolyticus; test: Ratio of clarithromycin MIC to compound MIC for methicillin-resistant, constitutive MLS-resistant, coagulase-deficient Staphylococcus haemolyticus PU 19 expressing ermA gene
Streptococcus pneumoniae [19] = test: Antibacterial activity against penicillin-susceptible, constitutive MLS-resistant Streptococcus pneumoniae PU 27 expressing erm gene by broth microdilution method; outline: as §1
Streptococcus pyogenes [20] = test: Ratio of clarithromycin MIC to compound MIC for constitutive MLS-resistant Streptococcus pyogenes A2
[21] = system: Staphylococcus epidermidis; test: Antibacterial activity against methicillin-susceptible, inducible MLS-resistant Staphylococcus epidermidis E 1 by broth microdilution method; outline: as §1
Streptococcus pneumoniae [22] = test: Ratio of azithromycin MIC to compound MIC for penicillin-resistant, constitutive MLS-resistant Streptococcus pneumoniae PU 11 expressing erm and mef genes
Staphylococcus aureus [23] = test: Antibacterial activity against erythromycin-susceptible Staphylococcus aureus ATCC 29213 by broth microdilution method; outline: as §2
Streptococcus pneumoniae [24] = test: Ratio of clarithromycin MIC to compound MIC for penicillin-susceptible Streptococcus pneumoniae PU 09 expressing mef gene
Staphylococcus hominis [25] = test: Antibacterial activity against methicillin-resistant, inducible MLS-resistant, coagulase-deficient Staphylococcus hominis E 3 by broth microdilution method; outline: as §1
[26] = system: Streptococcus dysgalactiae; test: Ratio of clarithromycin MIC to compound MIC for erythromycin-resistant Streptococcus dysgalactiae A1 expressing efflux pump
[27] = system: Staphylococcus epidermidis; test: Ratio of clarithromycin MIC to compound MIC for methicillin-resistant, constitutive MLS-resistant Staphylococcus epidermidis E 2
Staphylococcus aureus [28] = test: Antibacterial activity against methicillin-sensitive, inducible MLS-resistant Staphylococcus aureus PU 64 expressing ermA gene by broth microdilution method; outline: as §1
Staphylococcus aureus [29] = test: Antibacterial activity against methicillin-resistant, constitutive MLS-resistant Staphylococcus aureus PU 20 expressing ermC gene by broth microdilution method; outline: as §1

CC[C@H]1OC(=O)[C@H](C)C(=O)[C@H](C)[C@@H](O[C@@H]2O[C@H](C)C[C@H](N(C)C)[C@H]2O)[C@](C)(OC)C[C@@H](C)/C(=N\OCC#Cc2cncc3ccccc23)[C@H](C)[C@H]2OC(=O)O[C@@]21C
Ratio (Streptococcus pyogenes [1]): >8 | MIC (Staphylococcus aureus [2]): 0.032 µg/mL (≈ 0.0403 µM) | MIC (Streptococcus pneumoniae [3]): ≤ 0.008 µg/mL | Ratio (Staphylococcus hominis [4]): >4000 | Ratio (Streptococcus pneumoniae [5]): >8 | MIC [6]: 0.016 µg/mL (≈ 0.0202 µM) | MIC (Streptococcus pneumoniae [7]): 0.032 µg/mL (≈ 0.0403 µM) | Ratio [8]: >16000 | MIC (Streptococcus pyogenes [9]): 16 µg/mL (≈ 20.2 µM) | MIC [10]: 32 µg/mL (≈ 40.3 µM) | MIC (Streptococcus pneumoniae [11]): 16 µg/mL (≈ 20.2 µM) | Ratio [12]: >8 | MIC (Streptococcus pyogenes [13]): ≤ 0.008 µg/mL | Ratio [14]: >16000 | MIC [15]: 32 µg/mL (≈ 40.3 µM) | Ratio (Staphylococcus hominis [16]): >4000 | Ratio [17]: >8 | Ratio [18]: >8 | MIC (Streptococcus pneumoniae [19]): 0.064 µg/mL (≈ 0.0806 µM) | Ratio (Streptococcus pyogenes [20]): >8 | MIC [21]: 0.016 µg/mL (≈ 0.0202 µM) | Ratio (Streptococcus pneumoniae [22]): >8 | MIC (Staphylococcus aureus [23]): 0.016 µg/mL (≈ 0.0202 µM) | Ratio (Streptococcus pneumoniae [24]): 125 | MIC (Staphylococcus hominis [25]): 0.064 µg/mL (≈ 0.0806 µM) | Ratio [26]: 500 | Ratio [27]: >8

CC[C@H]1OC(=O)[C@H](C)[C@@H](O[C@H]2C[C@@](C)(OC)[C@@H](O)[C@H](C)O2)[C@H](C)[C@@H](O[C@@H]2O[C@H](C)C[C@H](N(C)C)[C@H]2O)[C@](C)(OC)C[C@@H](C)C(=O)[C@H](C)[C@@H](O)[C@]1(C)O [CLARITHROMYCIN]
MIC (Staphylococcus aureus [2]): 1 µg/mL (≈ 1.34 µM) | MIC (Streptococcus pneumoniae [3]): 0.032 µg/mL (≈ 0.0428 µM) | MIC [6]: 8 µg/mL (≈ 10.7 µM) | MIC (Streptococcus pneumoniae [7]): 4 µg/mL (≈ 5.35 µM) | MIC (Staphylococcus aureus [28]): 2 µg/mL (≈ 2.67 µM) | MIC (Streptococcus pyogenes [9]): > 256 µg/mL | MIC (Staphylococcus aureus [29]): > 256 µg/mL | MIC [10]: > 256 µg/mL | MIC (Streptococcus pneumoniae [11]): > 256 µg/mL | MIC (Streptococcus pyogenes [13]): 0.032 µg/mL (≈ 0.0428 µM) | MIC [15]: > 256 µg/mL | MIC (Streptococcus pneumoniae [19]): 1 µg/mL (≈ 1.34 µM) | MIC [21]: > 256 µg/mL | MIC (Staphylococcus aureus [23]): 0.25 µg/mL (≈ 0.334 µM) | MIC (Staphylococcus hominis [25]): > 256 µg/mL
